Our source for the IC50, pIC50 and Activity values is ChEMBL document CHEMBL2034908, “Isoxazolo(aza)naphthoquinones: a new class of cytotoxic Hsp90 inhibitors” (Eur J Med Chem, 2012).

Experiment [1] is described as follows: Cytotoxicity against human STO cells after 72 hrs. The class given is functional, cell-based. The essentials:
(§1)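 Compounds were dissolved fresh in DMSO and diluted in culture medium. Cells were exposed for 72 h at 37 °C in medium with 10% heat-inactivated FBS under 5% CO2. IC50 reported ± SD. STO cells were grown in 50/50 DMEM-Ham's F12 with 10% FBS and 2 mM L-Gln.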

For experiment [2], the system named is NCI-H460. Kind of experiment: Cytotoxicity against human NCI-H460 cells after 72 hrs. The class given is functional, cell-based. Particulars: NCI-H460, 72 h. The essentials: as §1
Experiment [3] relates to A-431. Briefly: Cytotoxicity against human A431 cells after 72 hrs. The class given is functional, cell-based. Particulars: A-431, 72 h.
A short description of experiment [4]: Binding affinity to Hsp90 after 4 hrs by GM-FITC based fluorescence polarization assay. The essentials:
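Commercial Hsp90 at 30 nM was mixed with GM-FITC tracer at 5 nM and serially diluted compound. Buffer: 20 mM HEPES(K) pH 7.3, 50 mM KCl, 5 mM MgCl2, 20 mM Na2MoO4, 0.01% NP40, with fresh 0.1 mg/ml bovine gamma globulin and 2 mM DTT. Shaken 4 h at 4 °C, then FP read in mP. IC50 is the concentration displacing 50% of tracer, from triplicate wells by nonlinear least-squares fit.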
Background: Polarisation of emitted light reports the rotation of a fluorescent probe.

For experiment [5], the system named is NCI-H460. Briefly: Cytotoxicity against human NCI-H460 cells at >1 uM after 72 hrs. The class given is functional.

On to `COc1cccc2c1C(=O)c1c(-c3ccncc3)noc1C2=O`, for which the concentration for half-maximal inhibition (IC50) in experiment [1] was found to be 261 nM; in experiment [2], 880 nM; in experiment [3], 330 nM; in experiment [4] it was 1900 nM. The compound also came in with a pIC50 in experiment [4] of 5.72.

For the compound `O=C1c2ccccc2C(=O)c2c(-c3ccc[n+](Cc4ccccc4)c3)noc21.[Br-]`, the IC50 in experiment [1] came to 10 nM; in experiment [2] it was 21 nM; in experiment [3] it was 20 nM; in experiment [4], 770 nM. The compound also displayed a pIC50 in experiment [4] of 6.11.

With `COc1ccc(-c2noc3c(OC(C)=O)c4ccccc4c(OC(C)=O)c23)cc1`, the concentration for half-maximal inhibition (IC50) was 1000 nM in experiment [1], over 1000 nM in experiment [2], 1300 nM in experiment [3] and over 100000 nM in experiment [4]. Besides, the Activity in experiment [5] is 39%.

Take `O=C1c2ccccc2C(=O)c2c(-c3ccccc3O)noc21`: the IC50 is 3400 nM in experiment [1], over 1000 nM in experiment [2], 3400 nM in experiment [3] and 1550 nM in experiment [4]. The compound further returned a pIC50 in experiment [4] of 5.81.

Consider `CC(=O)Oc1cccc2c1C(=O)c1c(-c3ccncc3)noc1C2=O`, for which the IC50 in experiment [1] is 150 nM; in experiment [2], 150 nM; in experiment [3], 60 nM; in experiment [4], 84 nM. Further, in experiment [4], the pIC50 stood at 7.08.

`O=C1c2ccccc2C(=O)c2c(/C=C/c3ccccc3)noc21`: the IC50 in experiment [1] was 120 nM; in experiment [2], over 1000 nM; in experiment [3], 320 nM; in experiment [4] it was over 100000 nM. The Activity in experiment [5] came out at 40%.

With `O=C1c2cccc(O)c2C(=O)c2c(-c3ccncc3)noc21`, the half-inhibitory concentration (IC50) was 103 nM in experiment [1], 880 nM in experiment [2], 68 nM in experiment [3] and over 100000 nM in experiment [4].

With `COc1cc(OC)c(-c2noc3c2C(=O)c2ccccc2C3=O)cc1Cl`, the 50% inhibitory concentration (IC50) in experiment [1] is 135 nM; in experiment [2], 880 nM; in experiment [3], 1400 nM; in experiment [4] it was over 100000 nM.

With `O=C1c2ccccc2C(=O)c2c(-c3cc(Cl)c(O)cc3O)noc21`, the concentration for half-maximal inhibition (IC50) was 1000 nM in experiment [1], over 1000 nM in experiment [2], 23000 nM in experiment [3] and 4200 nM in experiment [4]. In addition, the pIC50 in experiment [4] is 5.38.

On to `O=C1c2ccccc2C(=O)c2c(-c3cc[n+](Cc4cnccn4)cc3)noc21.[Br-]`, for which the IC50 in experiment [1] was 220 nM; in experiment [2], 17 nM; in experiment [3] it was 52 nM; in experiment [4], 680 nM. The compound also showed a pIC50 in experiment [4] of 6.17.

Turning to `O=C1c2ccccc2C(=O)c2c(-c3ccc(O)cc3)noc21`, the half-inhibitory concentration (IC50) was 460 nM in experiment [1], 510 nM in experiment [2], 210 nM in experiment [3] and over 100000 nM in experiment [4].

With `O=C1c2ccccc2C(=O)c2c(-c3ccncc3)noc21`, the concentration for half-maximal inhibition (IC50) in experiment [1] is 11 nM; in experiment [2], 140 nM; in experiment [3], 56 nM; in experiment [4] it was 390 nM. The negative logarithm of the IC50 (pIC50) in experiment [4] was 6.41.

With `O=C1c2ccccc2C(=O)c2c(-c3ccccc3)noc21`, the IC50 in experiment [1] came out at 20 nM; in experiment [2], 120 nM; in experiment [3], 120 nM; in experiment [4], 7850 nM. This compound returned a pIC50 in experiment [4] of 5.11.

`O=C1c2cccc(O)c2C(=O)c2c(-c3cc[n+](Cc4ccccc4)cc3)noc21.[Br-]`: the half-inhibitory concentration (IC50) in experiment [1] came to 21600 nM; in experiment [2], 880 nM; in experiment [3], 21600 nM; in experiment [4] it was 98 nM. This compound also yielded a pIC50 in experiment [4] of 7.01.

For the compound `C[n+]1ccc(-c2noc3c2C(=O)c2ccccc2C3=O)cc1.[I-]`, the half-maximal inhibitory concentration (IC50) in experiment [1] turned out to be 1200 nM; in experiment [2] it was 330 nM; in experiment [3] it was 480 nM; in experiment [4] it was 630 nM. This compound returned a pIC50 in experiment [4] of 6.2.

With `O=C1c2ccncc2C(=O)c2c(-c3ccc(F)cc3)noc21`, the IC50 in experiment [1] amounted to 4 nM; in experiment [2], 183 nM; in experiment [3], 4 nM; in experiment [4] it was 5600 nM. The compound also yielded a negative-log IC50 (pIC50) in experiment [4] of 5.25.

`O=C1c2ccccc2C(=O)c2c(-c3ccc(F)cc3)noc21`: the concentration for half-maximal inhibition (IC50) in experiment [1] is 20 nM; in experiment [2] it was 350 nM; in experiment [3], 260 nM; in experiment [4] it was 200000 nM. Besides, in experiment [4], the pIC50 came to 3.7.

Regarding `CC(=O)Oc1cccc2c1C(=O)c1c(-c3cc[n+](Cc4ccccc4)cc3)noc1C2=O.[Br-]`, the IC50 in experiment [1] was 3960 nM; in experiment [2] it was over 1000 nM; in experiment [3] it was 3960 nM; in experiment [4], 31 nM. This compound registered an Activity in experiment [5] of 32%. In addition, the negative logarithm of the IC50 (pIC50) in experiment [4] turned out to be 7.51.

Regarding `O=C1c2ccccc2C(=O)c2c(-c3ccccn3)noc21`, the IC50 is 20 nM in experiment [1], 1000 nM in experiment [2], 340 nM in experiment [3] and 1060 nM in experiment [4]. Besides, the negative-log IC50 (pIC50) in experiment [4] came out at 5.97.

On to `CC(=O)Oc1cccc2c1C(=O)c1c(-c3ccc(F)cc3)noc1C2=O`, for which the IC50 amounted to 1050 nM in experiment [1], 78 nM in experiment [2], 270 nM in experiment [3] and 1940 nM in experiment [4].

Consider `COc1ccccc1-c1noc2c1C(=O)c1ccccc1C2=O`, for which the 50% inhibitory concentration (IC50) in experiment [1] stood at 660 nM; in experiment [2], 290 nM; in experiment [3], 130 nM; in experiment [4], 200000 nM. The same compound displayed a pIC50 in experiment [4] of 3.7.

Regarding `O=C1c2cccc(O)c2C(=O)c2c(-c3ccc(F)cc3)noc21`, the IC50 came out at 610 nM in experiment [1], 124 nM in experiment [2], 290 nM in experiment [3] and 290 nM in experiment [4]. Also, in experiment [4], the pIC50 was 6.54.

On to `C=CCNC1=C2C[C@@H](C)C[C@H](OC)[C@H](O)[C@@H](C)/C=C(\C)[C@H](OC(N)=O)[C@@H](OC)/C=C\C=C(/C)C(=O)NC(=CC1=O)C2=O` [TANESPIMYCIN], for which the half-maximal inhibitory concentration (IC50) in experiment [2] stood at 10 nM; in experiment [3] it was 69 nM; in experiment [4], 1100 nM.

On to `O=C1c2ccncc2C(=O)c2c(-c3ccncc3)noc21`, for which the IC50 in experiment [1] was determined as 60 nM; in experiment [2], 85 nM; in experiment [3], 8.5 nM; in experiment [4] it was 120 nM. In experiment [4], this compound showed a negative logarithm of the IC50 (pIC50) of 6.92.

For `O=C1c2ccccc2C(=O)c2c(-c3ccc4[nH]ccc4c3)noc21`, the half-inhibitory concentration (IC50) in experiment [1] is 320 nM; in experiment [2] it was 300 nM; in experiment [3], 320 nM; in experiment [4] it was over 100000 nM. The compound further showed a pIC50 in experiment [4] of 5.71.

Consider `COc1cccc2c1C(=O)c1c(-c3cc[n+](Cc4ccccc4)cc3)noc1C2=O.[Br-]`, for which the 50% inhibitory concentration (IC50) in experiment [1] was 168 nM; in experiment [2] it was 180 nM; in experiment [3], 168 nM; in experiment [4] it was 340 nM. The negative-log IC50 (pIC50) in experiment [4] is recorded as 6.47.

For the compound `O=C1c2ccccc2C(=O)c2c(-c3cccnc3)noc21`, the IC50 in experiment [1] came to 40 nM; in experiment [2] it was 62 nM; in experiment [3] it was 43 nM; in experiment [4], 540 nM. The compound further displayed a pIC50 in experiment [4] of 6.27.

As for `O=C1c2ccccc2C(=O)c2c(-c3cccc[n+]3Cc3ccccc3)noc21.[Br-]`, the 50% inhibitory concentration (IC50) was 2240 nM in experiment [1], over 1000 nM in experiment [2], 2240 nM in experiment [3] and 200000 nM in experiment [4]. In experiment [4], the pIC50 came out at 3.7.

As to `COc1cc(O)c(-c2noc3c2C(=O)c2ccccc2C3=O)cc1Cl`, the half-maximal inhibitory concentration (IC50) is 300 nM in experiment [1], over 1000 nM in experiment [2], 2980 nM in experiment [3] and over 100000 nM in experiment [4].

On to `COc1ccc(-c2noc3c2C(=O)c2cnccc2C3=O)cc1`, for which the half-maximal inhibitory concentration (IC50) in experiment [1] stood at 92 nM; in experiment [2] it was 446 nM; in experiment [3] it was 98 nM; in experiment [4], 1600 nM. In experiment [4], this compound showed a pIC50 of 5.61.

For the compound `O=C1c2ccccc2C(=O)c2c(-c3ccc[n+](Cc4cnccn4)c3)noc21.[Br-]`, the IC50 in experiment [1] was determined as 110 nM; in experiment [2] it was 46 nM; in experiment [3], 42 nM; in experiment [4], 510 nM. In experiment [4], this compound came in with a pIC50 of 6.29.

As to `Cl.O=C1c2ccccc2C(=O)c2c(-c3ccc(OCCN4CCOCC4)cc3)noc21`, the half-inhibitory concentration (IC50) in experiment [1] is 1130 nM; in experiment [2] it was 866 nM; in experiment [3], 440 nM; in experiment [4] it was 1200 nM. This compound also returned a negative logarithm of the IC50 (pIC50) in experiment [4] of 5.92.

On to `CC(=O)Oc1c2ccccc2c(OC(C)=O)c2c(-c3ccc(F)cc3)noc12`, for which the IC50 in experiment [1] was 670 nM; in experiment [2] it was over 1000 nM; in experiment [3] it was 690 nM; in experiment [4] it was over 100000 nM.

`COc1ccc(-c2noc3c2C(=O)c2ccccc2C3=O)cc1`: the IC50 in experiment [1] was found to be 160 nM; in experiment [2], 650 nM; in experiment [3], 350 nM; in experiment [4], 5840 nM.

For orientation: IC50 means the concentration that inhibits the measured activity by half. A low value points to inhibition by little substance. The term pIC50 denotes −log10 of the IC50, conventionally taken in molar units. Low readings indicate a large IC50, high ones a small IC50.
